Data taken from article PMC3913000 (Nature chemical biology, 2013).
Entries after “also recorded” stand apart in the source; their conditions may differ.

Legend:
RBL cells = assay: Inhibition of allergen-induced RBL mast cell degranulation; type: cell-based, rat; conditions: equimolar IgE^DNP and IgE^dansyl; 500 nM HtTA [dansyl2NF2]
IgE = conditions: read-out: Kd for IgE (nucleotide-binding site ligand); cited from earlier work
IgE^dansyl = assay: Fluorescence quenching assay, hapten binding to IgE^dansyl; conditions: dansyl-IgE^dansyl versus NF-IgE^DNP
Summary of the method: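 Monovalent hapten titrated into 10 nM IgE in PBS. Binding read as quenching of IgE tryptophan fluorescence at 335 nm, which occurs only when hapten and IgE are in proximity (<10 nm). Monovalent binding constants were derived from the quenching. At least triplicate.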

Molecule	inhibition of HtTA [dansyl2NF2]-induced degranulation (RBL cells)	Kd (IgE)	difference in affinity between dansyl-IgE^dansyl and NF-IgE^DNP pairs (IgE^dansyl)
O=C(O)CCCc1c[nH]c2ccccc12 [IBA, indole-3-butyric acid]	did not inhibit degranulation; also recorded: no inhibition of mast cell degranulation was observed	4.5 ± 0.6 µM	–
dansyl	–	–	760 fold
